Test results reported in ChEMBL document CHEMBL1146260, “Synthesis and antifungal activity of 1H-indole-4,7-diones” (2007).
Values after ≈ are worked out from the molar mass of the structure shown.

Assays:
Format in all cases: functional
[1] = system: Candida albicans; test: Antifungal activity against Candida albicans Berkout KCCM 50235 after 1 day by 2-fold broth dilution method; settings: KCCM 50235, 24 h
Procedure, shortened: (§1)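 MIC by 2-fold broth dilution in modified Sabouraud dextrose broth; inoculum about 1 · 10⁵ cells/mL; final drug concentrations […]; 37 °C, read after 1 day; 5-fluorocytosine run as standard agent.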

[2] = system: Candida tropicalis; test: Antifungal activity against Candida tropicalis Berkout KCCM 50662 after 1 day by 2-fold broth dilution method; settings: KCCM 50662, 24 h; procedure, shortened: as §1
[3] = system: Pichia kudriavzevii; test: Antifungal activity against Candida krusei Berkout KCCM 11655 after 1 day by 2-fold broth dilution method; settings: KCCM 11655, 24 h; procedure, shortened: as §1
[4] = system: Cryptococcus neoformans; test: Antifungal activity against Cryptococcus neoformans KCCM 50564 after 1 day by 2-fold broth dilution method; settings: KCCM 50564, 24 h; procedure, shortened: as §1
[5] = system: Aspergillus niger; test: Antifungal activity against Aspergillus niger KCTC 1231 after 2 days by 2-fold broth dilution method; settings: KCTC 1231, 48 h
Procedure, shortened: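 Two-fold broth dilution MIC in modified Sabouraud dextrose broth, inoculum about 1 · 10⁵ cells/mL, final agent range […]; incubated at 37 °C, MIC read after 2 days; 5-fluorocytosine as standard agent.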

Row | SMILES | MIC [1] | MIC [2] | MIC [3] | MIC [4] | MIC [5]
1 | O=C1C(Sc2ccc(Br)cc2)=C(Sc2ccc(Br)cc2)C(=O)c2[nH]ccc21 | > 100 µg/mL | > 100 µg/mL | > 100 µg/mL | 3.2 µg/mL (≈ 6.14 µM) | 12.5 µg/mL (≈ 24 µM)
2 | COC(=O)c1cn(-c2ccc(C)c(C)c2)c2c1C(=O)C(C)=C(C)C2=O | 12.5 µg/mL (≈ 37.1 µM) | > 100 µg/mL | 0.8 µg/mL (≈ 2.37 µM) | 1.6 µg/mL (≈ 4.74 µM) | 6.3 µg/mL (≈ 18.7 µM)
3 | COC(=O)c1cn(-c2ccc(OC)cc2)c2c1C(=O)C(C)=C(C)C2=O | > 100 µg/mL | 50 µg/mL (≈ 147 µM) | 3.2 µg/mL (≈ 9.43 µM) | 100 µg/mL (≈ 295 µM) | > 100 µg/mL
4 | Cc1ccc(SC2=C(Sc3ccc(C)c(C)c3)C(=O)c3[nH]ccc3C2=O)cc1C | > 100 µg/mL | > 100 µg/mL | > 100 µg/mL | 50 µg/mL (≈ 119 µM) | 100 µg/mL (≈ 238 µM)
5 | COC(=O)c1cn(C)c2c1C(=O)C(C)=C(C)C2=O | > 100 µg/mL | > 100 µg/mL | 3.2 µg/mL (≈ 12.9 µM) | 1.6 µg/mL (≈ 6.47 µM) | > 100 µg/mL
6 | COC(=O)c1cn(-c2ccc(OC(F)(F)F)cc2)c2c1C(=O)C(C)=C(C)C2=O | > 100 µg/mL | > 100 µg/mL | 6.3 µg/mL (≈ 16 µM) | 1.6 µg/mL (≈ 4.07 µM) | 3.2 µg/mL (≈ 8.14 µM)
7 | O=C1C(Sc2ccc(Cl)cc2)=C(Sc2ccc(Cl)cc2)C(=O)c2[nH]ccc21 | > 100 µg/mL | 12.5 µg/mL (≈ 28.9 µM) | 25 µg/mL (≈ 57.8 µM) | 3.2 µg/mL (≈ 7.4 µM) | > 100 µg/mL
8 | COC(=O)c1cn(-c2ccc(C(C)C)cc2)c2c1C(=O)C(C)=C(C)C2=O | 12.5 µg/mL (≈ 35.6 µM) | 12.5 µg/mL (≈ 35.6 µM) | 100 µg/mL (≈ 285 µM) | 100 µg/mL (≈ 285 µM) | 3.2 µg/mL (≈ 9.11 µM)
9 | O=C1C(Sc2cccc(Cl)c2)=C(Sc2cccc(Cl)c2)C(=O)c2[nH]ccc21 | 6.3 µg/mL (≈ 14.6 µM) | 1.6 µg/mL (≈ 3.7 µM) | 25 µg/mL (≈ 57.8 µM) | 3.2 µg/mL (≈ 7.4 µM) | 25 µg/mL (≈ 57.8 µM)
10 | COC(=O)c1cn(-c2ccc(C)cc2)c2c1C(=O)C(C)=C(C)C2=O | > 100 µg/mL | > 100 µg/mL | 3.2 µg/mL (≈ 9.9 µM) | 0.8 µg/mL (≈ 2.47 µM) | > 100 µg/mL
11 | CCOC(=O)C(C#N)C1=C(Cl)C(=O)C(C)=C(C)C1=O (stereo not given) | > 100 µg/mL | > 100 µg/mL | 100 µg/mL (≈ 355 µM) | 25 µg/mL (≈ 88.7 µM) | > 100 µg/mL
12 | O=C1C(Sc2ccc(O)cc2)=C(Sc2ccc(O)cc2)C(=O)c2[nH]ccc21 | 50 µg/mL (≈ 126 µM) | 50 µg/mL (≈ 126 µM) | > 100 µg/mL | 25 µg/mL (≈ 63.2 µM) | > 100 µg/mL
13 | O=C1C(Sc2ccccc2)=C(Sc2ccccc2)C(=O)c2[nH]ccc21 | > 100 µg/mL | > 100 µg/mL | > 100 µg/mL | 12.5 µg/mL (≈ 34.4 µM) | 50 µg/mL (≈ 138 µM)
14 | CCc1ccc(-n2cc(C(=O)OC)c3c2C(=O)C(C)=C(C)C3=O)cc1 | 25 µg/mL (≈ 74.1 µM) | 50 µg/mL (≈ 148 µM) | 50 µg/mL (≈ 148 µM) | 50 µg/mL (≈ 148 µM) | 3.2 µg/mL (≈ 9.48 µM)
15 | COC(=O)c1cn(-c2ccccc2)c2c1C(=O)C(C)=C(C)C2=O | 3.2 µg/mL (≈ 10.3 µM) | 12.5 µg/mL (≈ 40.4 µM) | 1.6 µg/mL (≈ 5.17 µM) | 6.3 µg/mL (≈ 20.4 µM) | 25 µg/mL (≈ 80.8 µM)
16 | Nc1nc(=O)[nH]cc1F [FLUCYTOSINE] | 6.3 µg/mL (≈ 48.8 µM) | 12.5 µg/mL (≈ 96.8 µM) | 6.3 µg/mL (≈ 48.8 µM) | 12.5 µg/mL (≈ 96.8 µM) | 50 µg/mL (≈ 387 µM)
17 | O=C1C(Sc2ccc(F)cc2)=C(Sc2ccc(F)cc2)C(=O)c2[nH]ccc21 | > 100 µg/mL | 25 µg/mL (≈ 62.6 µM) | 3.2 µg/mL (≈ 8.01 µM) | 6.3 µg/mL (≈ 15.8 µM) | 100 µg/mL (≈ 250 µM)
18 | COC(=O)c1cn(-c2ccc(Cl)cc2)c2c1C(=O)C(C)=C(C)C2=O | 12.5 µg/mL (≈ 36.4 µM) | 12.5 µg/mL (≈ 36.4 µM) | 0.8 µg/mL (≈ 2.33 µM) | 12.5 µg/mL (≈ 36.4 µM) | 25 µg/mL (≈ 72.7 µM)
19 | COC(=O)c1cn(-c2ccc(I)cc2)c2c1C(=O)C(C)=C(C)C2=O | 25 µg/mL (≈ 57.4 µM) | 12.5 µg/mL (≈ 28.7 µM) | 50 µg/mL (≈ 115 µM) | 50 µg/mL (≈ 115 µM) | 100 µg/mL (≈ 230 µM)
20 | CCOC(=O)c1cn(C)c2c1C(=O)C(C)=C(C)C2=O | > 100 µg/mL | 25 µg/mL (≈ 95.7 µM) | 50 µg/mL (≈ 191 µM) | 100 µg/mL (≈ 383 µM) | > 100 µg/mL
21 | COC(=O)c1cn(-c2ccc(Br)cc2)c2c1C(=O)C(C)=C(C)C2=O | 50 µg/mL (≈ 129 µM) | 6.3 µg/mL (≈ 16.2 µM) | 50 µg/mL (≈ 129 µM) | 50 µg/mL (≈ 129 µM) | 3.2 µg/mL (≈ 8.24 µM)
22 | COC(=O)C(C#N)C1=C(Cl)C(=O)C(C)=C(C)C1=O (stereo not given) | > 100 µg/mL | > 100 µg/mL | 100 µg/mL (≈ 374 µM) | 6.3 µg/mL (≈ 23.5 µM) | > 100 µg/mL
23 | Cc1cccc(SC2=C(Sc3cccc(C)c3)C(=O)c3[nH]ccc3C2=O)c1 | > 100 µg/mL | 12.5 µg/mL (≈ 31.9 µM) | > 100 µg/mL | 3.2 µg/mL (≈ 8.17 µM) | 50 µg/mL (≈ 128 µM)
24 | COC(=O)c1cn(-c2ccc(F)cc2)c2c1C(=O)C(C)=C(C)C2=O | > 100 µg/mL | > 100 µg/mL | 3.2 µg/mL (≈ 9.78 µM) | 3.2 µg/mL (≈ 9.78 µM) | 12.5 µg/mL (≈ 38.2 µM)
25 | O=C1C(Sc2ccc(F)c(F)c2)=C(Sc2ccc(F)c(F)c2)C(=O)c2[nH]ccc21 | > 100 µg/mL | > 100 µg/mL | 12.5 µg/mL (≈ 28.7 µM) | 50 µg/mL (≈ 115 µM) | > 100 µg/mL
